This is an account of results in paper PMC2900601 (Cell, 2009).

Assay [1] deals with Schizosaccharomyces pombe Nbs1 N-terminal FHA/BRCT-repeat fragment (1-324) (Schizosaccharomyces pombe) (UniProt O43070). As to the kind of experiment: ITC.
The target in assay [2] is human Nbs1 N-terminal FHA/BRCT-repeat fragment (1-382) (human) (UniProt O60934). As to the kind of experiment: ITC.
Assay [3] concerns the target T1, spNbs1 FHA/BRCT2 region (1-324) (Schizosaccharomyces pombe, UniProt O43070).
T1 sequence (O43070 1-324): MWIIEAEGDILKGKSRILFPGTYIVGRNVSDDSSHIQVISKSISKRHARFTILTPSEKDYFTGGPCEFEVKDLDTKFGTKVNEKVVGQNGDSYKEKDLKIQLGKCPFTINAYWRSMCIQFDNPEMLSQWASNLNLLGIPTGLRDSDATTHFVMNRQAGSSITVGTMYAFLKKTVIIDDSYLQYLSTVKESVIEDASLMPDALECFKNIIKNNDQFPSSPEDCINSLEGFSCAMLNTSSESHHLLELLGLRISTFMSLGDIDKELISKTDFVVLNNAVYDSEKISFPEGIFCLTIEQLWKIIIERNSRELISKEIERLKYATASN
The assay is described as follows: ITC of phosphopeptides with wild-type spNbs1 N-terminal fragment. Type of assay: binding. In outline: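 Purified recombinant […] N-terminal fragment of S. pombe Nbs1 titrated by ITC with the same Mdc1 phosphothreonine peptide used for the human protein. An unphosphorylated peptide of identical sequence was also tested. Affinity was derived from the titration.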

In assay [4] the target is T2, human Nbs1 (hNbs1) FHA/BRCT fragment (1-382) (Homo sapiens, UniProt O60934).
T2 sequence (O60934 1-382): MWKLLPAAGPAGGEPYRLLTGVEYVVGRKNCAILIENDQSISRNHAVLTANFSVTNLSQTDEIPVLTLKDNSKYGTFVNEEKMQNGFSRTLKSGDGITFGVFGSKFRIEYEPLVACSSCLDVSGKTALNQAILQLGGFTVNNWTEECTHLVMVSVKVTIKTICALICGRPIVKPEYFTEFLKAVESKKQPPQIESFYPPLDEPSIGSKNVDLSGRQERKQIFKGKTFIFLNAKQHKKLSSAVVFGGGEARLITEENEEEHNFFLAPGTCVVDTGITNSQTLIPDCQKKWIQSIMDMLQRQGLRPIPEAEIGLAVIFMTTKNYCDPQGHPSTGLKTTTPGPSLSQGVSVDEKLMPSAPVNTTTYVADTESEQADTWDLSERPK
The assay is described as follows: ITC of phosphopeptides with wild-type hNbs1 N-terminal fragment. Type of assay: binding.

Assay [5] has as its target T3, spNbs1 (1-324) R27A (Schizosaccharomyces pombe, UniProt O43070 1-324, R27A).
T3 sequence: T1 sequence (O43070 1-324) with R27A
The assay is described as follows: ITC.

In assay [6] the target is T4, human Nbs1 N-terminal FHA/BRCT-repeat fragment (1-382) (human, UniProt O60934 1-382).
T4 sequence: T2 sequence (O60934 1-382)
As to the kind of experiment: ITC.

Assay [7] has as its target T5, hNbs1 (1-382) R28A (human, UniProt O60934 1-382, R28A).
T5 sequence: T2 sequence (O60934 1-382) with R28A
The assay is described as follows: ITC.

The target in assay [8] is T6, hNbs1 (1-382) K160M (human, UniProt O60934 1-382, K160M).
T6 sequence: T2 sequence (O60934 1-382) with K160M
The assay is described as follows: ITC.

The target of assay [9] is T7, hNbs1 (1-382) S42A (human, UniProt O60934 1-382, S42A).
T7 sequence: T2 sequence (O60934 1-382) with S42A
The assay is described as follows: ITC.

Numbering of substitutions follows the chain as printed. Read-outs that look alike come from different tables or passages of the source. Where no end group is shown, it is not given here. [ ]: non-standard residue; d: D form. pT = C[C@@H](OP(=O)(O)O)[C@H](N)C(=O)O; pS = N[C@@H](COP(=O)(O)O)C(=O)O

In [1], “Ctp1 Site 2 di-phosphorylated peptide (pSer-87 and pThr-89)” had a Kd of 50 nM.

Molecule “Ctp1 Site 1 di-phosphorylated peptide (pSer-77/pThr-79)” showed a fold weaker binding than the di-phosphorylated Site 2 peptide in assay [1] of 30 fold.

On to Mdc1 SDpTD mono-phosphorylated peptide, for which, in assay [2], the fold reduced affinity against the di-phosphorylated Mdc1 peptide was found to be 17 fold.

Consider “pSDTD: Mdc1 peptide of the same sequence in which the threonine was not phosphorylated (GFID[pS]DTDAEEE)”, for which the “binding to spNbs1 (in words)” value in [3] is listed as “neither spNbs1 nor hNbs1 bound”. Also, the “binding to hNbs1 (in words)” value is on record as “neither spNbs1 nor hNbs1 bound” in assay [4] and “lack of hNbs1 interactions” in assay [4] (listed as mono-phosphorylated pSDTD).

“Mdc1 pSDpTD motif di-phosphorylated peptide (Mdc1 residues 325-336) (from UniProt Q14676 325-336)” yielded a Kd in [1] of 500 nM. In [2], this molecule showed a Kd of 1000 nM and a stoichiometry N greater than 1.

On to “Ctp1 peptide containing singly phosphorylated Thr-78”, for which the Kd in assay [1] was 200 nM.

“Ctp1 Site 2 peptide phosphorylated only on pThr-89” yielded a fold weaker binding than the di-phosphorylated Site 2 peptide in assay [1] of 10 fold.

In assay [1], “Ctp1 Site 1 peptide phosphorylated only on pThr-79” came in with a fold weaker binding than the di-phosphorylated Site 1 peptide of 8 fold.

On to GFID[pS]D[pT]DAEEE [Mdc1 pSDpTD motif di-phosphorylated peptide (Mdc1 residues 325-336)], for which the “fold reduction of apparent binding affinity against wild-type spNbs1” value in [5] was roughly 100 fold.

As for FID[pS]D[pT]DVEEE [di-phosphorylated peptide with a core consensus of all six Mdc1 motifs (FIDpSDpTDVEEE)], the “stoichiometry N” value in assay [6] was greater than 1. Besides, the “fold reduction of stoichiometry against wild-type hNbs1” value in assay [7], in assay [8] and in assay [9] was roughly 2 fold each time.
